Shown are actives, neighbours in structure and some others; about 2.1% of the full set was active somewhere.
EBI2 block: blocks human EBI2 receptor beta-arrestin signaling | P32249 | EBI2 beta-arrestin recruitment, luminescence, 7a,25-OHC stimulated | inhibition, % at 5 µM | 360,000 tested, 0.81% active | AID 651636; in the data active = inhibition above about 38%;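 also: enzyme fragment complementation signal reports receptor beta-arrestin coupling in cells; 0% = agonist plus DMSO wells and 100% = wells without agonist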
CCR6 antag: blocks CCL20-driven beta-arrestin recruitment at human CCR6; 340,000 tested, 0.49% active; inhibition, % at 20 µM; AID 493098; CHO-K1 CCR6 PathHunter beta-arrestin, luminescence, CCL20-stimulated;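 active = compounds whose inhibition of the agonist-driven luminescence signal at 20 µM reaches about 50%, limit read from the data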;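 also: cells stimulated with CCL20 at 14 nM final; plate controls were DMSO with CCL20 for no effect and DMSO without agonist for full effect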
APJ antagonist: APJ receptor antagonism | P35414 | CHO-K1 APJ beta-arrestin complementation, luminescence | inhibition, % at 20 µM | 330,000 tested, 0.32% active | AID 2521;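 active = inhibition above about 40% at 20 µM, limit read from the data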;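 also: cells challenged with 10 nM apelin-13 agonist together with compound; plate controls were apelin-13 plus DMSO wells for no effect and DMSO wells lacking apelin-13 for full effect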
CXCR6 inh: inhibitors of human CXCR6 receptor; O00574; CHO-K1 PathHunter CXCR6 beta-arrestin, luminescence; inhibition, % at 20 µM; 360,000 tested, 0.36% active; AID 602244; in the data active = inhibition above about 34%, passing the limit was not always enough;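 also: antagonist mode with CXCL16 agonist at 10 nM final; 0% = 10 nM CXCL16 with DMSO and 100% = unstimulated wells without agonist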
Target sequence (O00574 whole entry, looked up): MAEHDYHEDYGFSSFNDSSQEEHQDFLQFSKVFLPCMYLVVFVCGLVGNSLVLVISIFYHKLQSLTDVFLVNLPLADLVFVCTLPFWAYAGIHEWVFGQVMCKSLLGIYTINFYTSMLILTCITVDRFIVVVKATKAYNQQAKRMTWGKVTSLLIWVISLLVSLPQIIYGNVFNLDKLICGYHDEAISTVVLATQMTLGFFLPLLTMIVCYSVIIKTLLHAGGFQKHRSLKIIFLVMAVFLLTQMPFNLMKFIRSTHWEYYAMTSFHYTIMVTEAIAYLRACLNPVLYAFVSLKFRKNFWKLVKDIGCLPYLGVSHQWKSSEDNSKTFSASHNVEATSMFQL
HTR2A ag: agonists of mouse serotonin 5-HT2A receptor (HTR2A); P35363; CHO-K1 mHTR2A beta-arrestin complementation, luminescence; percent of 30 µM serotonin response; activation, % at 7.6 µM; 360,000 tested, 0.66% active; AID 624169;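 active = activation above a run cutoff, the mean activation of all tested compounds plus 3 SD, cut at about 14% in these data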;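 also: 0% = plate median of compound wells and 100% = 30 µM serotonin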
APJ ag: APJ receptor agonism | AID 2520 | P35414 | 330,000 tested, 0.11% active | CHO-K1 APJ PathHunter beta-arrestin, luminescence; 0% DMSO wells, 100% apelin | activation, % at 20 µM;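 active = activation more than six SD over the plate average, tested at 20 µM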;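 also: 0% = DMSO alone and 100% = apelin-13 at 10 nM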
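Test system: CHO-K1 APJ beta-arrestin complementation cell line | Compound: Single test compound dose, 20 µM final, 1% DMSO | Incubation: Compound 90 min 25 °C, reagent 1 h | Measured by: beta-gal luminescence | Read-out basis: APJ–arrestin association signal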
MOR ag counter: counter-screen for mouse HTR2A agonists: human mu opioid receptor agonists | 2,300 tested, 5.3% active | shares compounds with HTR2A ag | activation, % at 9.3 µM | U2OS OPRM1 beta-arrestin PathHunter, luminescence; DMSO 0%, DAMGO 9.3 µM 100%;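 active = mean activation above the mean of DMSO-only wells plus 3 SD, cut at about 0.5% in these data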
Target sequence (P35372 whole entry, looked up): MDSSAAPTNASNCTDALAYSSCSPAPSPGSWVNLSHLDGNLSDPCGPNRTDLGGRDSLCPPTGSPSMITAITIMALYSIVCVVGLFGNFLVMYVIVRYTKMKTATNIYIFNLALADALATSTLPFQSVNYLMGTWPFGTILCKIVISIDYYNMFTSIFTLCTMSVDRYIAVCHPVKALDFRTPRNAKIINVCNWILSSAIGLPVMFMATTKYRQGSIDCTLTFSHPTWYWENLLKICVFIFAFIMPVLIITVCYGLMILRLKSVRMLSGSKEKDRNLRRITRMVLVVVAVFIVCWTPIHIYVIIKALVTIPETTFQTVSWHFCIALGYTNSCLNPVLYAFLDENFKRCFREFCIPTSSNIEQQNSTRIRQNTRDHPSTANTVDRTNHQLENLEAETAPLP
m5-HT2A ag conf: confirmation of mouse HTR2A serotonin receptor agonists | shares compounds with HTR2A ag | CHO-K1 PathHunter beta-arrestin recruitment, luminescence; DMSO 0%, 30 µM serotonin 100% | activation, % at 7.6 µM | 2,300 tested, 19% active;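 active = mean activation across triplicates above the hit threshold derived in the original primary screen, cut at about 15% in these data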
EBI2 antag conf: confirmation of human EBI2 receptor antagonists; shares compounds with EBI2 block; EBI2 beta-arrestin luminescence, 7a,25-OHC antagonism; inhibition, % at 5 µM; 2,400 tested, 29% active; AID 651997;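 active = inhibition of at least 50%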
EBI2 agonist: activates EBI2, counter-screen for EBI2 antagonists; 2,400 tested, under 10 active; activation, % at 5 µM; shares compounds with EBI2 block; AID 652000; EBI2-expressing cells, agonist mode, luminescence, 60 min; 0% vehicle, 100% 7α,25-dihydroxycholesterol control;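 active = activation of at least 50%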
bGal counter: inhibits E. coli beta-galactosidase, counter-screen for EBI2 antagonists; purified beta-galactosidase, luminescent Galacton Star, 15 min; shares compounds with EBI2 block; 2,400 tested, 1% active; inhibition, % at 5 µM; AID 652176;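 active = replicate-average signal at least 3 plate SD below neutral wells, shown as high inhibition, flagging enzyme-inhibiting false positives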;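 also: 0% = DMSO wells with enzyme and 100% = wells lacking enzyme; higher means stronger loss of beta-gal luminescence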
Starred values were filed as active, the others as inactive; · = no result shown.

SMILES | EBI2 block | CCR6 antag | APJ antagonist | CXCR6 inh | HTR2A ag | APJ ag | MOR ag counter | m5-HT2A ag conf | others
COc1ccc(CCN)cc1O | 5 | -6 | 1 | 1 | 10 | -2 | · | ·
Cc1ccc(OCC(=O)N2CCN(Cc3ccc4c(c3)OCO4)CC2)cc1 | 88* | -2 | -26 | -2 | 2 | -1 | · | · | EBI2 antag conf=61*;EBI2 agonist=0;bGal counter=10
CCCCCn1c(=O)c(C(=O)NCCc2ccccc2)c(O)c2ccccc21 | 16 | 16 | -13 | 0 | 0 | -3 | · | ·
FC(F)(F)c1cccc(NC2=NCCCS2)c1 | -9 | -8 | 12 | -4 | -2 | 0 | · | ·
Cc1ncc(C(=O)O)n1C(C)c1ccccc1 (stereo not drawn) | -2 | · | · | 3 | -2 | · | · | ·
c1ccc2c(CCNCc3ccc4c(c3)OCO4)c[nH]c2c1 | -5 | -14 | 10 | -4 | 30* | -1 | 0 | 38*
CNCC(=O)c1ccc(O)c(O)c1 | -2 | · | · | -8 | 31* | · | 0 | 90*
O=C(Cc1ccccc1)N1CCN(Cc2c[nH]c3ccccc23)CC1 | 7 | 9 | 2 | 1 | 22* | 2 | -1 | 10
NCCc1c[nH]c2ccc(C(N)=O)cc12 | 0 | -1 | -1 | 1 | 28* | -2 | 0 | 15*
CCC(C)N1CCN(C(=O)Cc2ccccc2)CC1 (stereo not drawn) | -6 | 15 | 1 | 4 | 20* | -3 | 0 | 4
C[C@@H](N)Cc1cnc[nH]1 | 2 | 7 | 1 | 4 | 15* | 0 | -1 | -2
OC(CN1CC=C(c2ccccc2)CC1)c1ccccc1 (stereo not drawn) | -11 | 2 | 12 | 2 | -3 | -6 | · | ·
OCCN1C2CCC1CC(O)(c1ccc(F)cc1)C2 (stereo not drawn) | 4 | 12 | 0 | -1 | 8 | 1 | · | ·
COc1cc(CNCCc2c[nH]c3ccccc23)cc(OC)c1 | 0 | 3 | -10 | -1 | 8 | 0 | · | ·
CCc1ccc(N2C(=O)NC(=O)/C(=C\C=C\c3ccco3)C2=O)cc1 | 35 | 36 | -10 | 34 | -3 | -2 | · | ·
N/C(=N\N=C\c1ccc(O)cc1O)N[N+](=O)[O-] | -6 | -5 | -29 | 2 | -1 | -2 | · | ·
Cc1cccc(CCNCc2cc3cccc(C)c3[nH]c2=O)c1 | -2 | 18 | 7 | -4 | 21* | -2 | -1 | 6
CCCN1CC[C@@H]2c3cc(O)ccc3CC[C@@H]21 | -4 | 16 | 0 | -9 | 17* | 2 | 0 | 49*
CN1OC[C@@H]2CN[C@H](c3ccccc3Br)C[C@@H]21 | 0 | -11 | · | 1 | 1 | · | · | ·
CCCCn1c(NC(=O)c2ccc(Br)o2)c(C(=O)OCC)c2nc3ccccc3nc21 | 16 | 43 | 63* | 23 | -6 | -11 | · | ·
O=c1c2ccccc2nc(-c2cccs2)n1-c1ccccc1 | -2 | 8 | 1 | 7 | 2 | -3 | · | ·
Cc1cc(Cl)ccc1OC(C)C(=O)O (stereo not drawn) | -8 | 3 | -1 | -4 | 15* | -2 | · | ·
O=c1ccc2cc(O[C@@H]3O[C@@H](CO)[C@H](O)[C@@H](O)[C@@H]3O)c(O)cc2o1 | 1 | -5 | 3 | -2 | 1 | 0 | · | ·
CC(C)[C@@]1(NC(=O)[C@@H]2C[C@@H]3c4cccc5[nH]cc(c45)C[C@H]3N(C)C2)O[C@@]2(O)[C@@H]3CCCN3C(=O)[C@H](Cc3ccccc3)N2C1=O | -1 | 22 | 14 | 12 | 30* | -6 | 0 | 83*
N#Cc1ccc(OCC(=O)N2CCN(Cc3ccc4c(c3)OCO4)CC2)cc1 | 35 | 20 | -3 | -2 | -2 | -2 | · | ·
SMILES | EBI2 block | CCR6 antag | APJ antagonist | CXCR6 inh | HTR2A ag | APJ ag | MOR ag counter | m5-HT2A ag conf | others
CCCN1CCC[C@@H]2Cc3[nH]ncc3C[C@H]21 | 5 | 10 | 17 | -7 | 42* | -3 | -1 | 171*
c1ccc2c(CN3CCCCCC3)c[nH]c2c1 | -4 | 17 | 17 | -4 | -5 | -4 | · | ·
Fc1ccccc1CNCCc1ccc2c(c1)OCO2 | 6 | 5 | 4 | 2 | 21* | 2 | -1 | 13
CCOP(=S)(OCC)c1ccc(N(C)C)cc1 | 8 | 19 | 13 | 5 | 3 | -6 | · | ·
CC1CCC(N2CCN(C(=O)COc3ccccc3)CC2)CC1 (stereo not drawn) | 32 | 0 | -20 | 9 | -2 | 1 | · | ·
COc1cc(CNCCc2c[nH]c3ccccc23)cc(OC)c1OC | -2 | · | · | -10 | -4 | · | · | ·
COc1ccc(N2C(=O)/C(=C/c3ccc(OC)c(OC)c3)C(=O)NC2=S)cc1 | 3 | -2 | 10 | 4 | 2 | -4 | · | ·
O=C(/C=C/c1ccccc1)c1c(O)n(CCc2ccccc2)c(=O)[nH]c1=O | 1 | 9 | 2 | 1 | 15* | 4 | -1 | 1
CCCN1CCC[C@H](c2cccc(O)c2)C1 | 5 | -1 | -2 | -1 | 38* | -3 | -1 | 122*
Fc1ccc(CCNCc2ccc(Br)cc2)cc1 | 4 | 11 | 13 | -5 | -4 | -2 | · | ·
Cn1c(=O)cc(SCC(=O)N2CCC3(CC2)OCCO3)c2ccc(Cl)cc21 | -3 | -2 | -3 | 0 | 16* | -11 | 0 | -1
Clc1ccccc1CNCCc1c[nH]c2ccccc12 | 1 | · | · | -1 | 23* | · | 1.1* | 51*
O=C(/C=C/c1ccc2c(c1)OCO2)c1c(O)n(CCc2ccccc2)c(=O)[nH]c1=O | -1 | 2 | 13 | 11 | 5 | -2 | · | ·
